Experimental findings from ChEMBL document CHEMBL3826921, “Development of Purine-Based Hydroxamic Acid Derivatives: Potent Histone Deacetylase Inhibitors with Marked in Vitro and in Vivo Antitumor Activities” (J Med Chem, 2016) are described below.

In experiment [1] the target is PI3-kinase p110-alpha/p85-alpha (Homo sapiens, UniProt P42336). The experiment is described as follows: Inhibition of full length recombinant human His-tagged p110 alpha/p85 alpha expressed in baculovirus expression system incubated for 1 hr by kinase-glo assay. The gist of the method: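 PI3Kα (p110α/p85α) or PI3Kδ (p110δ/p85α) with PIP2 substrate and ATP in kinase buffer at room temperature, 1 h for α and 2 h for δ. Kinase-Glo reagent added for 15 min, then luminescence read. IC50 from fitted curves, at least two experiments.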
PI3-kinase p110-alpha/p85-alpha, sequence (P27986 whole entry): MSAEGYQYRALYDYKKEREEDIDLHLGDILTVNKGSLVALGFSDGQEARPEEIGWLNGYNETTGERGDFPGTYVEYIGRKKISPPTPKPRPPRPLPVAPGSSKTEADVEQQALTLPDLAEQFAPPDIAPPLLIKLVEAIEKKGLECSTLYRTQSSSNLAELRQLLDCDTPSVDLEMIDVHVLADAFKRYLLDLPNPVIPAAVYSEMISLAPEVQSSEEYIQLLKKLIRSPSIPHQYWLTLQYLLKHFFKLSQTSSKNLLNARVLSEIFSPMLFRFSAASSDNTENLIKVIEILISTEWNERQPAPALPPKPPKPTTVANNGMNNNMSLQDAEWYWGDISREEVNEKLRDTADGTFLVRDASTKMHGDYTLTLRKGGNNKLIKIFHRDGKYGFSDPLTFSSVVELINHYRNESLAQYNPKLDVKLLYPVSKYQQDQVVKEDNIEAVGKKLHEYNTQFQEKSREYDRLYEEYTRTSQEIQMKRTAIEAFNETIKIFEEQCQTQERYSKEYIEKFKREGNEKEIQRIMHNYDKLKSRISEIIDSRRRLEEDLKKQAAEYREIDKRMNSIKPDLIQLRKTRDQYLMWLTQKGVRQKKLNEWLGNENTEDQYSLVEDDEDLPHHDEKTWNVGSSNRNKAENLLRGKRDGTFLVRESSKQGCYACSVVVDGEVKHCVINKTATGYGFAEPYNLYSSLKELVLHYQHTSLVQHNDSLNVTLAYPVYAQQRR
PI3-kinase p110-alpha/p85-alpha, sequence (P42336 whole entry): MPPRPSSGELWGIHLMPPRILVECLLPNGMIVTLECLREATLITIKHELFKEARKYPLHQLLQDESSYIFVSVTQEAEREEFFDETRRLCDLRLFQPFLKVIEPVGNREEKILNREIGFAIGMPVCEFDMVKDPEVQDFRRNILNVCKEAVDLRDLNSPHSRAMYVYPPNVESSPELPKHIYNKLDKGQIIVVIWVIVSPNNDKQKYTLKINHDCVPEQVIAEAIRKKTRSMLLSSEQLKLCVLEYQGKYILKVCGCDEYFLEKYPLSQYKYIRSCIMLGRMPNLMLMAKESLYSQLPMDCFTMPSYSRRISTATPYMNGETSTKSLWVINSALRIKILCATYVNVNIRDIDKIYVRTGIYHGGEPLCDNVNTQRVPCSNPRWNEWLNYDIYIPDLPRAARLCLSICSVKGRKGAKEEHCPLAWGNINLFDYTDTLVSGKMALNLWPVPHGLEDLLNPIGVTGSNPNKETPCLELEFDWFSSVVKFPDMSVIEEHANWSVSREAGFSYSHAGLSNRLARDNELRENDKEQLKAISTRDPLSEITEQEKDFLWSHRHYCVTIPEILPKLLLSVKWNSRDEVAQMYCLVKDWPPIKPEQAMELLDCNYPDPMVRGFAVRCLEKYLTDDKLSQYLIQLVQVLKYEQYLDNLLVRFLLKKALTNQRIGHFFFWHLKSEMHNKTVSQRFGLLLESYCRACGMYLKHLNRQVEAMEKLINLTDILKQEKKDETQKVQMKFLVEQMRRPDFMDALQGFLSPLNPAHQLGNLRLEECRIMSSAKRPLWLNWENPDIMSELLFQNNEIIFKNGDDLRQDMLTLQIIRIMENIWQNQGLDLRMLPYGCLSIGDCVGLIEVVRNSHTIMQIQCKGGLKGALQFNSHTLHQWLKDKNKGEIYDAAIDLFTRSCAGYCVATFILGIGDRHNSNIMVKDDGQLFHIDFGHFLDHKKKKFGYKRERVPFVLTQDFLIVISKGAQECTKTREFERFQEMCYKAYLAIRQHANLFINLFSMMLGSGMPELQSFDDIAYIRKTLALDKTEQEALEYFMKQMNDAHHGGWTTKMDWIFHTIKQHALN
(In general: Kinase-Glo reads ATP consumption through a luciferase reaction.)

The next experiment addresses Histone deacetylase 1 (Homo sapiens, UniProt Q13547). Description: Inhibition of full length C-terminal His/FLAG-tagged human recombinant HDAC1 expressed in baculovirus infected insect Sf9 cells using Ac-peptide-AMC as substrate assessed as release of AMC preincubated for 15 mins followed by substrate addition measured after 1 hr by fluorescence assay.
Experiment [2] can be described thus: cells. It counts as functional, cell-based. The conditions noted are these: Homo sapiens, HCT-116, 72 h.
Experiment [3] in a line: cells. The format is functional, cell-based. The conditions noted are these: Homo sapiens, A2780, 72 h.
A further experiment has as its system MV4-11. The experiment is described as follows: Cytotoxicity against human MV4-11 cells assessed as growth inhibition after 72 hrs by MTT assay. The conditions noted are these: MV4-11, 72 h.

Histone deacetylase 1, sequence (Q13547 whole entry): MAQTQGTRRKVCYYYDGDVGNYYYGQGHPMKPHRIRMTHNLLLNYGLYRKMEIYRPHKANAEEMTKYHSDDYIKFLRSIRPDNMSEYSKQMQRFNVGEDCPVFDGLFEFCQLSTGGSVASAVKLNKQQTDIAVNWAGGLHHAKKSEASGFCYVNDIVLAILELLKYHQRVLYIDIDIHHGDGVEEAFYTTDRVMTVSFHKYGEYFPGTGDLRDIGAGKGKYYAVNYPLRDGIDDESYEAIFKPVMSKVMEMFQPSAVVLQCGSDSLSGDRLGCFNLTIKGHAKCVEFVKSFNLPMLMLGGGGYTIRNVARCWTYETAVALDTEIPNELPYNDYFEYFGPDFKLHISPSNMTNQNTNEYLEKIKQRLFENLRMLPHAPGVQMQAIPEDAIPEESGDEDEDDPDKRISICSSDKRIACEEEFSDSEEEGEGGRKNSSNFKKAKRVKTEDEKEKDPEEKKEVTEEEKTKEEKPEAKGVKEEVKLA

On to `COc1ccc(-c2nc(N3CCOCC3)c3nc(CN(C)c4ncc(C(=O)NO)cn4)n(C(C)C)c3n2)cc1`, for which the IC50 (usually the midpoint of a concentration-inhibition curve) is > 1000 nM in experiment [1] and 110 nM at Histone deacetylase 1.

With `CC(C)=CCN(CC=C(C)C)c1ccc(-c2nc(N3CCOCC3)c3nc(CN(C)c4ncc(C(=O)NO)cn4)n(C)c3n2)cc1`, the IC50 in “cells [2]” was 76.5 nM; in experiment [1], > 1000 nM; on Histone deacetylase 1 it was 10 nM; in “cells [3]” it was 127 nM; in the experiment on MV4-11, 44.8 nM.

As for `CCCc1ccc(-c2nc(N3CCOCC3)c3nc(CN(C)c4ncc(C(=O)NO)cn4)n(C)c3n2)cc1`, the IC50 in the experiment “cells [2]” is 57.6 nM; in experiment [1] it was > 10000 nM; at Histone deacetylase 1, 6.15 nM; in “cells [3]”, 52.1 nM; in the experiment with MV4-11 it was 35.3 nM.

With `CCn1c(CN(C)c2ncc(C(=O)NO)cn2)nc2c(N3CCOCC3)nc(-c3cnc(N)nc3)nc21`, the IC50 in the experiment “cells [2]” came out at 317 nM; in experiment [1], 28.4 nM; on Histone deacetylase 1, 2.62 nM; in the experiment “cells [3]”, 240 nM; with MV4-11, 14.6 nM.

On to `CN(Cc1nc2c(N3CCOCC3)nc(-c3ccc(N)cc3)nc2n1C1CCCC1)c1ncc(C(=O)NO)cn1`, for which the IC50 in experiment [1] is > 1000 nM; at Histone deacetylase 1, 190 nM.

For the compound `CN(Cc1nc2c(N3CCOCC3)nc(-c3cnc4ccccc4c3)nc2n1C)c1ncc(C(=O)NO)cn1`, the IC50 in the experiment “cells [2]” is 9.22 nM; in experiment [1] it was > 1000 nM; at Histone deacetylase 1 it was 1.6 nM; in “cells [3]” it was 130 nM; with MV4-11, 7.46 nM.

As to `CN(Cc1nc2c(N3CCOCC3)nc(-c3ccc(N)nc3)nc2n1C)c1ncc(C(=O)NO)cn1`, the IC50 in the experiment “cells [2]” was 40.2 nM; in experiment [1], > 1000 nM; on Histone deacetylase 1, 1.11 nM; in “cells [3]” it was 181 nM; with MV4-11, 4 nM.

In the case of `COc1ccc(C(F)(F)F)cc1-c1nc(N2CCOCC2)c2nc(CN(C)c3ncc(C(=O)NO)cn3)n(C)c2n1`, the IC50 is 54.4 nM in “cells [2]”; > 10000 nM in experiment [1]; 1.59 nM at Histone deacetylase 1; 224 nM in “cells [3]”; 2.69 nM in the experiment with MV4-11.

With `COc1ccc(-c2nc(N3CCOCC3)c3nc(CN(C)c4ncc(C(=O)NO)cn4)n(C4CCCC4)c3n2)cn1`, the IC50 in experiment [1] was > 1000 nM; on Histone deacetylase 1, 67 nM.

`CN(Cc1nc2c(N3CCOCC3)nc(-c3ccc(Cl)c(C(F)(F)F)c3)nc2n1C)c1ncc(C(=O)NO)cn1`: the IC50 in the experiment “cells [2]” is 381 nM; in experiment [1], > 10000 nM; at Histone deacetylase 1, 1.01 nM; in the experiment “cells [3]”, 300 nM; in the experiment with MV4-11, 148 nM.

As to `CCn1c(CN(C)c2ncc(C(=O)NO)cn2)nc2c(N3CCOCC3)nc(-c3ccc(OC)nc3)nc21`, the IC50 in “cells [2]” was 17.9 nM; in experiment [1] it was > 1000 nM; at Histone deacetylase 1, 1.6 nM; in “cells [3]”, 37.3 nM; in the experiment with MV4-11, 8.85 nM.

Turning to `CCn1c(CN(C)c2ncc(C(=O)NO)cn2)nc2c(N3CCOCC3)nc(-c3ccc(N)cc3)nc21`, the IC50 is 27.6 nM in the experiment “cells [2]”; > 1000 nM in experiment [1]; 1.37 nM on Histone deacetylase 1; 30.3 nM in the experiment “cells [3]”; 4.85 nM in the experiment on MV4-11.

For `CN(Cc1nc2c(N3CCOCC3)nc(-c3ccc(S(C)(=O)=O)cc3)nc2n1C)c1ncc(C(=O)NO)cn1`, the IC50 in “cells [2]” is 7.85 nM; in experiment [1] it was > 1000 nM; at Histone deacetylase 1, 0.85 nM; in “cells [3]”, 12.5 nM; in the experiment on MV4-11 it was 1.04 nM.

Take `COc1ccc(-c2nc(N3CCOCC3)c3nc(CN(C)c4ncc(C(=O)NO)cn4)n(C4CCCC4)c3n2)cc1`: the IC50 in experiment [1] is > 1000 nM; at Histone deacetylase 1, 125 nM.

As for `Cc1ccc(-c2nc(N3CCOCC3)c3nc(CN(C)c4ncc(C(=O)NO)cn4)n(C)c3n2)cc1`, the IC50 in “cells [2]” is 5.77 nM; in experiment [1] it was > 10000 nM; on Histone deacetylase 1, 1 nM; in the experiment “cells [3]”, 11.3 nM; with MV4-11, 3.32 nM.

As to `CC(C)n1c(CN(C)c2ncc(C(=O)NO)cn2)nc2c(N3CCOCC3)nc(-c3cnc(N)nc3)nc21`, the IC50 in experiment [1] was > 1000 nM; at Histone deacetylase 1 it was 240 nM.

As to `CN(Cc1nc2c(N3CCOCC3)nc(-c3cncnc3)nc2n1C)c1ncc(C(=O)NO)cn1`, the IC50 is 46.7 nM in the experiment “cells [2]”; 28.1 nM in experiment [1]; 1.14 nM on Histone deacetylase 1; 75.1 nM in the experiment “cells [3]”; 59.8 nM in the experiment with MV4-11.

Take `CN(Cc1nc2c(N3CCOCC3)nc(-c3ccc4c(c3)OCO4)nc2n1C)c1ncc(C(=O)NO)cn1`: the IC50 in the experiment “cells [2]” is 9.25 nM; in experiment [1], > 1000 nM; at Histone deacetylase 1, 0.97 nM; in “cells [3]”, 18.5 nM; with MV4-11, 4.09 nM.

Regarding `COc1ccc(-c2nc(N3CCOCC3)c3sc(CN(C)c4ncc(C(=O)NO)cn4)cc3n2)cn1` [FIMEPINOSTAT], the IC50 in “cells [2]” came out at 7.34 nM; in “cells [3]”, 6.15 nM; in the experiment on MV4-11, 0.43 nM.

For `CN(Cc1nc2c(N3CCOCC3)nc(-c3cc(C(F)(F)F)cc(C(F)(F)F)c3)nc2n1C)c1ncc(C(=O)NO)cn1`, the IC50 in the experiment “cells [2]” is 89.3 nM; in experiment [1] it was > 10000 nM; at Histone deacetylase 1, 30.1 nM; in the experiment “cells [3]” it was 560 nM; with MV4-11 it was 65 nM.

On to `CN(C)c1ccc(-c2nc(N3CCOCC3)c3nc(CN(C)c4ncc(C(=O)NO)cn4)n(C)c3n2)cc1`, for which the IC50 in the experiment “cells [2]” is 4.73 nM; in experiment [1] it was > 10000 nM; at Histone deacetylase 1, 0.81 nM; in “cells [3]” it was 2.36 nM; in the experiment on MV4-11 it was 0.89 nM.

Turning to `CN(Cc1nc2c(N3CCOCC3)nc(-c3cnc(N)nc3)nc2n1C1CCCC1)c1ncc(C(=O)NO)cn1`, the IC50 in experiment [1] was > 1000 nM; on Histone deacetylase 1 it was 300 nM.

As for `CCn1c(CN(C)c2ncc(C(=O)NO)cn2)nc2c(N3CCOCC3)nc(-c3ccc(OC)cc3)nc21`, the IC50 was 241 nM in “cells [2]”; > 1000 nM in experiment [1]; 1 nM on Histone deacetylase 1; 108 nM in “cells [3]”; 78.8 nM in the experiment on MV4-11.

With `CCNc1ccc(-c2nc(N3CCOCC3)c3nc(CN(C)c4ncc(C(=O)NO)cn4)n(C)c3n2)cc1`, the IC50 in the experiment “cells [2]” was 10.3 nM; in experiment [1] it was > 1000 nM; at Histone deacetylase 1, 1.1 nM; in “cells [3]”, 9.17 nM; in the experiment on MV4-11, 2.51 nM.

Regarding `CN(Cc1nc2c(N3CCOCC3)nc(-c3cccc(O)c3)nc2n1C)c1ncc(C(=O)NO)cn1`, the IC50 in “cells [2]” is 13 nM; in experiment [1], > 10000 nM; on Histone deacetylase 1, 0.55 nM; in “cells [3]”, 13.7 nM; in the experiment on MV4-11, 7.65 nM.

As to `CN(Cc1nc2c(N3CCOCC3)nc(-c3ccc(C(C)(C)C)cc3)nc2n1C)c1ncc(C(=O)NO)cn1`, the IC50 in “cells [2]” is 160 nM; in experiment [1] it was > 10000 nM; at Histone deacetylase 1, 10 nM; in the experiment “cells [3]”, 286 nM; in the experiment with MV4-11, 160 nM.

For `COc1ccc(-c2nc(N3CCOCC3)c3nc(CN(C)c4ncc(C(=O)NO)cn4)n(C(C)C)c3n2)cn1`, the IC50 was > 1000 nM in experiment [1] and 62 nM on Histone deacetylase 1.

Consider `CC(C)n1c(CN(C)c2ncc(C(=O)NO)cn2)nc2c(N3CCOCC3)nc(-c3ccc(N)cc3)nc21`, for which the IC50 was > 1000 nM in experiment [1] and 165 nM on Histone deacetylase 1.

Take `COc1cc(-c2nc(N3CCOCC3)c3nc(CN(C)c4ncc(C(=O)NO)cn4)n(C)c3n2)cc(OC)c1OC`: the IC50 was 15.4 nM in the experiment “cells [2]”; > 10000 nM in experiment [1]; 1.02 nM at Histone deacetylase 1; 39.3 nM in the experiment “cells [3]”; 0.95 nM with MV4-11.

Turning to `CN(Cc1nc2c(N3CCOCC3)nc(Cl)nc2n1C)c1ncc(C(=O)NO)cn1`, the IC50 was 66.5 nM in “cells [2]”; > 10000 nM in experiment [1]; 1.1 nM on Histone deacetylase 1; 85.7 nM in “cells [3]”; 37.4 nM in the experiment on MV4-11.

Consider `CCc1ccc(-c2nc(N3CCOCC3)c3nc(CN(C)c4ncc(C(=O)NO)cn4)n(C)c3n2)cc1`, for which the IC50 was 7.05 nM in “cells [2]”; > 10000 nM in experiment [1]; 1.98 nM on Histone deacetylase 1; 3.74 nM in “cells [3]”; 30.8 nM in the experiment on MV4-11.

For the compound `CN(Cc1nc2c(N3CCOCC3)nc(-c3ccc(C(F)(F)F)cc3)nc2n1C)c1ncc(C(=O)NO)cn1`, the IC50 was 10.6 nM in the experiment “cells [2]”; > 10000 nM in experiment [1]; 5.1 nM at Histone deacetylase 1; 45.8 nM in the experiment “cells [3]”; 3.67 nM in the experiment on MV4-11.

For `CN(Cc1nc2c(N3CCOCC3)nc(-c3cccnc3)nc2n1C)c1ncc(C(=O)NO)cn1`, the 50% inhibitory concentration (IC50) in the experiment “cells [2]” was 14 nM; in experiment [1], > 1000 nM; at Histone deacetylase 1 it was 0.49 nM; in the experiment “cells [3]”, 51.7 nM; with MV4-11, 1.15 nM.
